This series concerns MS2 coat protein. In words: apparent Kd, MS2 coat protein; higher = weaker binding; RNA-MaP array; FMN 200 µM where present. A digest of the protocol: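 The apparent Kd is reported as the median of filtered per-cluster binding-curve fits. To get these curves, designs transcribed by stalled E. coli RNA polymerase on Illumina sequencing-chip clusters were titrated with SNAP-549-labelled MS2 coat protein from 0.7 or 1.5 nM, doubling to 3 µM. Titrations were run without and then with constant ligand in 100 mM Tris-HCl pH 7.5, 80 mM KCl, 4 mM MgCl2, BSA, DTT, yeast tRNA and Tween-20, and green signal was normalised to red-channel RNA signal and control-cluster median Fmax.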

[1] abbreviates: designed as: ON switch for flavin mononucleotide, no ligand.
Where [2] appears, read: ligand present: flavin mononucleotide, designed as: ON switch for flavin mononucleotide.
Setting [3] is: designed as: OFF switch for flavin mononucleotide, no ligand.
Where [4] appears, read: ligand present: flavin mononucleotide, designed as: OFF switch for flavin mononucleotide.

Take “UGGUACUAGGGAGGAUAUGGGAAGAUACAUGAGGAUCACCCAUGUUUAAGAAUGCCGAGACGCAACUAGAAGGCCCUAGUACCU”: the “apparent Kd” value by setting is: under setting [1], 354 nM; under setting [2], 20.9 nM.

“AAUUAGGUCACAGGAUAUACAACAACCAAUGCUGUAGAAGGGUGACACAUACUUAGCUGACAUGAGGAUCACCCAUGUAACCAC”: the “apparent Kd” value under setting [1] was 31.4 nM and the “apparent Kd” value under setting [2] is 8.87 nM.

Regarding “GUUAAGGUAGGAUAUACGAGAAUAUAGGGUAGAUAUAUAACACAUGAGGAUCACCCAUGUAGAAGGACCAAUUG”, the “apparent Kd” value under setting [3] was found to be 33.8 nM and the “apparent Kd” value under setting [4] was found to be 95.6 nM.

As to “UUUUAACAUGAGGAUCACCCAUGUGAGGAUAUCGAAAUUUAUAUUAAUAUUUAUUUAUCGAGAAGGCACAUUUU”, the “apparent Kd” value is, setting by setting: under setting [3], 115 nM; under setting [4], 135 nM.

With “AAUAAACUCACAGGAUAUAGCAUCGACGUUGCGAACUUAGCGACGUCGAUGCUAGAAGGGUGAAAACAUGAGGAUCACCCAUGU”, the “apparent Kd” value runs as follows: under setting [1], 30.9 nM; under setting [2], 13.4 nM.

For the sequence “CAGGUGUUAGGAUAUCGGAGAUCGAGACCGACGGGAUGAGCCGAGAAGGAACAUGAGGAUCACCCAUGUAGGUG”, the “apparent Kd” value under setting [3] came to 575 nM and the “apparent Kd” value under setting [4] came out at 247 nM.

“CUGGUUGUCGUAGGAUAUGUAGGAUAUUCCUACAUGAGGAUCACCCAUGUUCGCAUGGAAGAAGGACAGAAGGACGAUGACCAA”: the “apparent Kd” value under setting [1] is 1160 nM and the “apparent Kd” value under setting [2] amounted to 8.77 nM.

For “CUGCCUUAUGUAGGAUAUGCAUAGCAUUGCUAUGCAGAAGGACAUGAGGAUCACCCAUGUAUGUAAUCAAUACAUAUCUGGCAG”, the “apparent Kd” value was determined as 20.4 nM under setting [3] and 119 nM under setting [4].

As to “GGCGGGCGGGAGGAUAUUCGGGCUGUUUGGCUUGGAGAAGGCUCGACAUGAGGAUCACCCAUGUUUGGGUCGCC”, the “apparent Kd” value was determined as 16.2 nM under setting [3] and 27 nM under setting [4].

For the sequence “GUUAGUUAAGGAUAUACAGGGAGCCGCGGCGUCUCGCCGCAACAUGAGGAUCACCCAUGUAGAAGGUAGCCAUU”, the “apparent Kd” value runs as follows: under setting [3], 31.3 nM; under setting [4], 66.6 nM.

As for “UAUAUAUAGUAAGGAUAUGUAUUAAUUCUAUAAACAGAAGGUACUGACAUGAGGAUCACCCAUGUUUUAGUGUGGGCAUGUAGA”, the “apparent Kd” value under setting [3] worked out at 49.3 nM and the “apparent Kd” value under setting [4] stood at 56 nM.

For “GAUUAACAUGAGGAUCACCCAUGUGAGGAUAUGGACUGGCUCACUUUCCGAUUCCCGUCUAGAAGGCGCAUCUU”, the “apparent Kd” value is, setting by setting: under setting [3], 38.3 nM; under setting [4], 38.3 nM.

With “CCACGUCACAUUUACAUGAGGAUCACCCAUGUCGAAAGACAUGAGGAUAUGCAUCCUAAUUGGAUGCAGAAGGCAUGGACGUGG”, the “apparent Kd” value by setting is: under setting [1], 276 nM; under setting [2], 274 nM.

With “UAGUAUAAGGGCAUUACACAUGAGGAUCACCCAUGUACGUUAGAGGAUAUGCAUUACAGUUGAAAGUAGAAGGUUAGAGAAGGG”, the “apparent Kd” value under setting [3] came out at 40.5 nM and the “apparent Kd” value under setting [4] was 46.5 nM.

As for “GAGAAGUCAGGAUAUCCAUGGCGGCACUUGCGUGGUGGCGUGGAGAAGGGACAUGAGGAUCACCCAUGUAAAGG”, the “apparent Kd” value turned out to be 165 nM under setting [3] and 157 nM under setting [4].

As to “GUGCUUGUCGGAGGAUAUGGUUACAUGAGGAUCACCCAUGUUAUGCUUGGUUACUUGUUUAGUUUCCAGAAGGUCGGUUGGUUG”, the “apparent Kd” value was 61.1 nM under setting [3] and 71.2 nM under setting [4].

On to “GCAGCACACAUUAACAUGAGGAUCACCCAUGUCAAAAGACAUGAGGAUAUGCAUCUGAAGAAGAUGCAGAAGGCAUUGUGCUGC”, for which the “apparent Kd” value is, setting by setting: under setting [1], 467 nM; under setting [2], 24.2 nM.

Consider “GGGUACAUCGGAGGAUAUCAUGUAAAUACAUGAGGAUCACCCAUGUCGAUGGAGACAUCGGACAUUGAGAAGGCCGAUGUACCG”, for which the “apparent Kd” value is, setting by setting: under setting [1], 29.2 nM; under setting [2], 5.79 nM.

“CUUCAGUCAGGAUAUGUUAAUCUCGCCACUCGGCGAGCCGGACAGAAGGGACAUGAGGAUCACCCAUGUUAAAA”: the “apparent Kd” value turned out to be 37.6 nM under setting [3] and 22.2 nM under setting [4].

“CAGGGUCGUAUUCAGCCCGUCCACAUGAGGAUCACCCAUGUCAAGGAUAUAGAUUAAAAUACAAGCUAGAAGGUGACGCUGGGU”: the “apparent Kd” value reads like this: under setting [3], 14.3 nM; under setting [4], 42.6 nM.

As to “UUGCGACAUGAGGAUCACCCAUGUCAGGAUAUAUUGUAGAAACUGGUUGCGACCAGGCGUAGAAGGGACAUGGC”, the “apparent Kd” value is, setting by setting: under setting [3], 28.6 nM; under setting [4], 37.7 nM.

Turning to “GGAUGCCGCUCAGGAUAUGUGGGUUGUCUAGUAUUUAGAUUCCACAUGAGGAUCACCCAUGUAACACAGAAGGGAGAUGGUGAU”, the “apparent Kd” value stood at 214 nM under setting [1] and 22.7 nM under setting [2].

For “CUUUUUUUUGUGAGGAUAUACUGUUAUUAAAGUUAGUAGAAGGUACAUGAGGAUCACCCAUGUUAAUUACUUUA”, the “apparent Kd” value is 14.2 nM under setting [3] and 13.8 nM under setting [4].

For “UCAAAGCUAGGAUAUACAUGAGGAUCACCCAUGUUAUCACCCAUCGGGUCUUGCUUUUGUAGAAGGAGCAAUAA”, the “apparent Kd” value is, setting by setting: under setting [3], 28.2 nM; under setting [4], 59.8 nM.

For the sequence “CCAGAUAUGUGAGGAUAUAUAGUGGAAUACACUAUAGAAGGUAUGUGAGAACAUGAGGAUCACCCAUGUCAUUGGUUAUCUGGA”, the “apparent Kd” value reads like this: under setting [1], 29.7 nM; under setting [2], 35.6 nM.

With “AGUAAGAUGCAGAAGGUGUCAGCUAGUGCUACGACAUGAGGAUCACCCAUGUACUAGGUAGAGUACAAGGAUAUGCAUCUUACA”, the “apparent Kd” value reads like this: under setting [1], 23 nM; under setting [2], 6.15 nM.

As for “UAGGAGUCAGGAUAUGCGAGAGAUGGAAGUAAGGGAUGAGAGCAGAAGGGACAUGAGGAUCACCCAUGUAAGGA”, the “apparent Kd” value is, setting by setting: under setting [3], 39.7 nM; under setting [4], 37.8 nM.

Take “UUGAUUAUACAAGGAUAUCAAUUGUAUACAAGUCAUACAUGAGGAUCACCCAUGUUUUAUUUUUUUGAGAAGGUGUAUUGUCAG”: the “apparent Kd” value was found to be 38.9 nM under setting [1] and 24 nM under setting [2].

Take “AAAUAAACUAGCAUAAUAACCUCACAUGAGGAUCACCCAUGUCAGGAUAUCUGUCCUAAAAGGACAGAGAAGGGACGUGCUAGG”: the “apparent Kd” value by setting is: under setting [3], 5.68 nM; under setting [4], 6.95 nM.

In the case of “GGAUCAUGAGGAUAUCGAGGUUAGUACAUGAGGAUCACCCAUGUUAUCCAGGUCUCGUUUCGAGAAGGCAUGAUCC”, the “apparent Kd” value is, setting by setting: under setting [3], 21.5 nM; under setting [4], 29.9 nM.

“AUCUUGUCAGGAUAUCUGACAAGUGACUUCGGUCACAGUUCAGAGAAGGUACAUGAGGAUCACCCAUGUAGAAC”: the “apparent Kd” value was 17.4 nM under setting [3] and 18.6 nM under setting [4].

Consider “ACAUGCAUAGCGAUAUGAUCGAGAGAUCAUGUCGCUUAAAAUAGAAGGACAUGAGGAUCACCCAUGUAGGAUAUGGGAGCAUGA”, for which the “apparent Kd” value came to 25.8 nM under setting [1] and 11.7 nM under setting [2].

Consider “GGAUGACAAAGUCAUCCUAAACGAACAUGAGGAUCACCCAUGUAGGAUAUGCAACUCAAAGAGUUGCAGAAGGACAUGUGCCUU”, for which the “apparent Kd” value under setting [3] was found to be 37.2 nM and the “apparent Kd” value under setting [4] was found to be 230 nM.

Consider “UGGUACAACGGAGGAUAUCAUGUAAAUACAUGAGGAUCACCCAUGUCGUACGAGAGUACGGAGAUUGAGAAGGCCGUUGUACCU”, for which the “apparent Kd” value worked out at 25.7 nM under setting [1] and 16.1 nM under setting [2].

For the sequence “UUGGUGUACGUAGGAUAUGUAGGAUAUUCCUACAUGAGGAUCACCCAUGUUUACAUGGAAGAAGGACAGAAGGACGUGCACCAU”, the “apparent Kd” value under setting [1] was 1280 nM and the “apparent Kd” value under setting [2] worked out at 15.2 nM.

In the case of “GACUGGGCAGGAUAUACAUGAGGAUCACCCAUGUGUCUGCGUCAGGCACGUGUAGACGGUAGAAGGGCCUACAC”, the “apparent Kd” value by setting is: under setting [3], 11.6 nM; under setting [4], 13.6 nM.

“GUCAGCUCGUGAGGAUAUACAACACUGCUUCGGCAGUGUAUUGAGAUCACAUGAGGAUCACCCAUGUAGAAGGCACGAGCUGAU”: the “apparent Kd” value by setting is: under setting [3], 12.9 nM; under setting [4], 225 nM.

On to “CCAUGCGGAUGAGGAUAUUCAUUCAUGAGGAUAGAAGAAGGCGUACAUGAGGAUCACCCAUGUAUACACAUGAGGAUCCCUUAC”, for which the “apparent Kd” value was found to be 385 nM under setting [3] and 372 nM under setting [4].

Regarding “UUCAGGGAUCAAGGAUAUCUAUACUCAUGCGGACAUGAGGAUCACCCAUGUUGAUUACCCAUGAGGGAGAAGGUGAACAUGAGG”, the “apparent Kd” value was 31.3 nM under setting [1] and 18.7 nM under setting [2].

On to “GGAUAGGACAGAGGAUAUACAGAUAGGAUCUACUAUCAAACAGUCCUUACAUGAGGAUCACCCAUGUAGAAGGCUGUCCUAUCG”, for which the “apparent Kd” value by setting is: under setting [3], 19.4 nM; under setting [4], 87.4 nM.

As to “UGCGUACAAGCAAACAUGAGGAUCACCCAUGUGGUCUCAUGCGAGGAUAUCGGGAAGGAGGAUUCCGAGAAGGUGCGGUGAGCC”, the “apparent Kd” value is, setting by setting: under setting [1], 116 nM; under setting [2], 27.9 nM.

“UUUUAACAUGAGGAUCACCCAUGUGAGGAUAUCGAAAUUUAUAUUAAUAUUAAUAAAACGAGAAGGCACAUUUU”: the “apparent Kd” value worked out at 82.2 nM under setting [3] and 90.1 nM under setting [4].

With “AGUAAGAUGCAGAAGGUGUUAGCUAGAGCUACGACAUGAGGAUCACCCAUGUACUCAAAACCGUACAAGGAUAUGCAUCUUACA”, the “apparent Kd” value is, setting by setting: under setting [1], 9.55 nM; under setting [2], 6.26 nM.

On to “UGAGCUUGAGGAUAUACAUGACGUGCCGUAGCACGAGGUCUACAUGAGGAUCACCCAUGUAGAAGGCAAGUUCU”, for which the “apparent Kd” value by setting is: under setting [3], 29.6 nM; under setting [4], 192 nM.

As for “ACAUGGAAUACAGGAUAUGUAAGUUUUAAGUGGAUUGGUUAUUACUUUACAACAGAAGGGUAAUACAUGAGGAUCACCCAUGUA”, the “apparent Kd” value was found to be 30.1 nM under setting [1] and 25.3 nM under setting [2].

Take “GCAAAGCCUGACAUGAGGAUCACCCAUGUUAGAUUGUUAUGUCAGGAUAUUGUCUAGACCCUAGACAAGAAGGGAUGCUUUGCA”: the “apparent Kd” value by setting is: under setting [1], 472 nM; under setting [2], 29.1 nM.

Consider “AAGUCUGGACGAGGAUAUCAGUUGUAUCUAGAUUCAACAUGAGGAUCACCCAUGUUGCAAUAGGGUGAGAAGGCGUUUGGGCAA”, for which the “apparent Kd” value by setting is: under setting [1], 79.9 nM; under setting [2], 21.2 nM.

In the case of “CCAUAAAGGUAGGAUAUCGAUUUUAAUUAAUAUCGAGAAGGGUCAACAUGAGGAUCACCCAUGUCAGCAUGUAA”, the “apparent Kd” value by setting is: under setting [3], 60.9 nM; under setting [4], 58.7 nM.

Source of the values: the EternaBench riboswitch data.
